Assay results from ChEMBL document CHEMBL3865841, “Photosensitizer (PS)-cyanine dye (CD) conjugates: Impact of the linkers joining the PS and CD moieties and their orientation in tumor-uptake and photodynamic therapy (PDT)” (Eur J Med Chem, 2016).
The source made the active and inactive calls. The calls are words filed in the database; no cut-off is given here.

Tests used:
[1] = Drug uptake in Balb/c mouse liver implanted with mouse Colon 26 cells at 0.3 umol/kg, iv after 24 hrs by reflectance spectroscopic analysis; assay type: ADME, organism-based; conditions: in vivo
[2] = tested on: Mus musculus; experiment: Toxicity in Balb/c mouse implanted with mouse Colon 26 cells assessed as mortality at 2.5 to 3.5 umol/kg, iv preincubated for 24 hrs subsequent irradiation at 128 J/cm2 measured up to 60 days; assay type: organism-based; conditions: in vivo, 1440 h
In short: (§1)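 BALB/c mice carried s.c. Colon-26 tumours (1 × 10⁶ cells, right posterior shoulder) grown to 4–5 mm. Conjugates were given i.v. via the tail vein at 0.4–3.5 µmol/kg. At 24 h, unanaesthetised restrained mice received 665 nm laser light on a 1.1 cm spot (128 J/cm², 14 mW/cm²). Mice were observed daily for up to 60 days for death or morbidity, which led to euthanasia.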

[3] = Drug uptake in human U87 cell mitochondria assessed as color overlay at 0.25 to 2 uM after 4 to 24 hrs in dark by mitotracker red dye-based confocal microscopic analysis; assay type: ADME; conditions: u-87mg atcc
In short: (§2)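 U87 glioblastoma cells seeded at 1.25 × 10⁵ in glass-bottom dishes, cultured 24–48 h, then given conjugate at 0.25, 0.5, 1.0 or 2.0 µM in the dark at 37°C for 4 h and 24 h. Co-stained with MitoTracker Red 2.5 nM for 10 min and FluoSpheres yellow/green 1/10,000 of a 1/10 stock for 24 h. Confocal imaging with excitation 488, 543 and 633 nm.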

[4] = Ratio of drug uptake in tumor to skin in Balb/c mouse implanted with mouse Colon 26 cells at 0.3 umol/kg, iv after 24 hrs by reflectance spectroscopic analysis; assay type: ADME, organism-based; conditions: in vivo
[5] = Phototoxicity against mouse Colon 26 cells assessed as reduction in cell viability preincubated for 24 hrs with subsequent 4 J/cm2 irradiation measured after 48 hrs incubation in dark by MTT assay; assay type: functional, cell-based; conditions: Colon 26, light or radiation study
In short: (§3)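 Colon-26 (RPMI-1640, 10% FCS) or U87 (MEM, 10% FCS) cells at 5000/well were given conjugate at 0–4 µM for 24 h. Compounds were formulated in 1% Tween-80/D5W and diluted in medium. Cells were washed and refed, then irradiated at 4 J/cm², 3.2 mW/cm². Then 44 h at 37°C in the dark, MTT 4 h, DMSO, A560. EC50 at 4 J/cm². Colon-26: two independent experiments, triplicates.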

[6] = Drug uptake in mouse colon 26 cell lysosomes assessed as color overlay at 0.25 to 2 uM after 4 to 24 hrs in dark by FluoSpheres yellow green dye-based confocal microscopic analysis; assay type: ADME, Lysosome; conditions: colon 26, 2 µM
In short: (§4)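 Colon-26 cells seeded at 1.25 × 10⁵ in glass-bottom dishes, cultured 24–48 h, then given conjugate at 0.25, 0.5, 1.0 or 2.0 µM in the dark at 37°C for 4 h and 24 h. Co-stained with MitoTracker Red 2.5 nM for 10 min and FluoSpheres yellow/green 1/10,000 of a 1/10 stock for 24 h. Media replaced before Leica TCS SP2 confocal imaging; excitation 488 (lysosome), 543 (mitochondria), 633 nm (HPPH).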

[7] = Drug uptake in mouse colon 26 cell mitochondria assessed as color overlay at 0.25 to 2 uM after 4 to 24 hrs in dark by mitotracker red dye-based confocal microscopic analysis; assay type: ADME; conditions: colon 26, 2 µM; in short: as §4
[8] = Drug uptake in human U87 cell lysosomes assessed as color overlay at 0.25 to 2 uM after 4 to 24 hrs in dark by FluoSpheres yellow green dye-based confocal microscopic analysis; assay type: ADME, Lysosome; conditions: u-87mg atcc; in short: as §2
[9] = tested on: Mus musculus; experiment: Toxicity in Balb/c mouse implanted with mouse Colon 26 cells assessed as morbidity at 2.5 to 3.5 umol/kg, iv preincubated for 24 hrs subsequent irradiation at 128 J/cm2 measured up to 60 days; assay type: organism-based; conditions: in vivo, 1440 h; in short: as §1
[10] = Phototoxicity against human U87 cells assessed as reduction in cell viability preincubated for 24 hrs with subsequent irradiation 4 J/cm2 followed by 48 hrs incubation in dark by MTT assay; assay type: functional, cell-based, U-87MG ATCC; conditions: U-87 MG, light or radiation study; in short: as §3
[11] = Phototoxicity against mouse Colon 26 cells implanted in Balb/c mouse assessed as tumor cure incidents at 1.5 umol/kg, iv preincubated for 24 hrs with subsequent irradiation at 128 J/cm2 measured after 60 days; assay type: functional
In short: (§5)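 BALB/c mice bore s.c. Colon-26 tumors (1 × 10⁶ cells, shoulder) of 4–5 mm. Conjugate given i.v. via tail vein at 0.4, 0.75, 1.5, 2.5 or 3.5 µmol/kg. At 24 h unanesthetized mice got 665 nm laser, 128 J/cm², 14 mW/cm², 1.1 cm spot. Regrowth checked daily, volume L*W²/2. Cure = no palpable tumor by day 60; euthanasia at 400 mm³.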

[12] = Drug uptake in human U87 cells at 1 uM after 24 hrs in dark by flow cytometry; assay type: ADME, cell-based; conditions: u-87mg atcc
In short: (§6)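 Colon-26 or U87 cells seeded at 5.0 × 10⁵ per well, 24 h, then exposed to conjugate at 1 µM in the dark at 37°C for 24 h. Cells harvested, spun cold at 10°C, resuspended in cold 2% FCS in PBS, run on a BD LSR II. Analysis used the 405 nm violet laser with 780/60, 710/50 and 660/20 nm filters.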

[13] = Drug uptake in mouse Colon 26 cells at 1 uM after 24 hrs in dark by flow cytometry; assay type: ADME, cell-based; conditions: colon 26, 24 h; in short: as §6
[14] = Phototoxicity against mouse Colon 26 cells implanted in Balb/c mouse assessed as tumor cure incidents at 3.5 umol/kg, iv pretreated for 24 hrs subsequent irradiation at 128 J/cm2 measured after 60 days relative to control; assay type: functional; in short: as §5
[15] = tested on: Colon 26; experiment: Phototoxicity against mouse Colon 26 cells implanted in Balb/c mouse assessed as increase in tumor cure incidents at 0.75 to 1.5 umol/kg, iv preincubated for 24 hrs with subsequent irradiation at 128 J/cm2 measured up to 60 days; assay type: functional, organism-based; in short: as §5
[16] = Drug uptake in mouse colon 26 cell lysosomes assessed as color overlay at 1 uM after 24 hrs in dark by FluoSpheres yellow green dye-based confocal microscopic analysis; assay type: ADME, Lysosome; conditions: colon 26, 24 h
In short: (§7)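 Colon-26 cells held with conjugate at 1 µM, imaged 24 h later by confocal microscopy. Lysosomal dye FluoSpheres yellow green at 1/100,000 dilution of commercial stock; mitochondrial MitoTracker Red at 2.5 nM for 10 min. Overlays of the conjugate signal with each organelle dye.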

[17] = Drug uptake in human U87 cell lysosomes assessed as color overlay at 1 uM after 24 hrs in dark by FluoSpheres yellow green dye-based confocal microscopic analysis; assay type: ADME, Lysosome; conditions: u-87mg atcc
In short: (§8)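 U87 cells held with conjugate at 1 µM, imaged 24 h later by confocal microscopy. Lysosomal FluoSpheres yellow green at 1/100,000 dilution of commercial stock; MitoTracker Red 2.5 nM for 10 min. Overlays of the conjugate signal with each organelle dye.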

[18] = Drug uptake in mouse colon 26 cell mitochondria assessed as color overlay at 1 uM after 24 hrs in dark by mitotracker red dye-based confocal microscopic analysis; assay type: ADME; conditions: colon 26, 24 h; in short: as §7
[19] = tested on: U-87MG ATCC; experiment: Phototoxicity against human U87 cells xenografted in immunocompromized nude mouse assessed as increase in tumor cure incidents at 1.5 umol/kg, iv preincubated for 24 hrs subsequent irradiation at 128 J/cm2 measured after 60 days; assay type: functional, organism-based
In short: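 Athymic nude mice bore s.c. U87 tumors (2 × 10⁶ cells) of 4–5 mm. Conjugate given i.v. at 1.5 µmol/kg. At 24 h post-injection tumors got 665 nm laser light, 128 J/cm², 14 mW/cm². Mice followed daily for regrowth; cure = no palpable tumor by day 60.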

[20] = Drug uptake in human U87 cell mitochondria assessed as color overlay at 1 uM after 24 hrs in dark by mitotracker red dye-based confocal microscopic analysis; assay type: ADME; conditions: u-87mg atcc; in short: as §8
[21] = Drug uptake in immunocompromized nude mouse tumor xenografted with human U87 cells at 0.03 umol/kg, iv after 24 to 72 hrs by reflectance spectroscopic analysis; assay type: ADME, organism-based, Neoplasm, U-87MG ATCC; conditions: in vivo

SMILES | Drug uptake [1] | Activity [2] | Drug uptake [3] | Ratio [4] | EC50 [5] [nM] | Drug uptake [6] | Drug uptake [7] | Drug uptake [8] | Activity [9] | EC50 [10] [nM] | Activity [11] [%] | Drug uptake [12] | Drug uptake [13] | Activity [14] [%] | Activity [15] | Activity [19] | further results
CCCCCCOC(C)c1c(C)c2cc3nc(c4c5[nH]c(cc6nc(cc1[nH]2)C(C)=C6CC)c(C)c5C(=O)C4)[C@@H](CCC(=O)NCCNC(=O)c1cccc(SC2=C(/C=C/C4=[N+](CCCCS(=O)(=O)[O-])c5ccc6ccccc6c5C4(C)C)CCC/C2=C\C=C2\N(CCCCS(=O)(=O)O)c4ccc5ccccc5c4C2(C)C)c1)[C@@H]3C (stereo partly specified) | Active | Toxic | Active | 2.5 | 1580 | Active | Active | Active | Toxic | 570 | 80 | – | – | – | – | – | –
CCCCCCOC(C)c1c(C)c2cc3nc(c4c5[nH]c(cc6nc(cc1[nH]2)C(C)=C6CC)c(C)c5C(=O)C4)[C@@H](CCC(=O)NCCCCNC(=O)c1ccc(SC2=C(/C=C/C4=[N+](CCCCS(=O)(=O)[O-])c5ccc6ccccc6c5C4(C)C)CCC/C2=C\C=C2\N(CCCCS(=O)(=O)O)c4ccc5ccccc5c4C2(C)C)cc1)[C@@H]3C (stereo partly specified) | Active | – | Active | 10 | 130 | Active | Active | Active | – | 290 | 20 | Active | Active | – | – | – | –
CCCCCCOC(C)c1c(C)c2cc3nc(c4c5[nH]c(cc6nc(cc1[nH]2)C(C)=C6CC)c(C)c5C(=O)C4)[C@@H](CCC(=O)NCCCCCCNC(=O)c1cccc(SC2=C(/C=C/C4=[N+](CCCCS(=O)(=O)[O-])c5ccc6ccccc6c5C4(C)C)CCC/C2=C\C=C2\N(CCCCS(=O)(=O)O)c4ccc5ccccc5c4C2(C)C)c1)[C@@H]3C (stereo partly specified) | Active | – | Active | 2.5 | 200 | Active | Active | Active | – | 380 | – | – | – | 90 | Active | – | –
CCCCCCOC(C)c1c(C)c2cc3nc(c4c5[nH]c(cc6nc(cc1[nH]2)C(C)=C6CC)c(C)c5C(=O)C4)[C@@H](CCC(=O)NCCCCNC(=O)c1cccc(SC2=C(/C=C/C4=[N+](CCCCS(=O)(=O)[O-])c5ccc6ccccc6c5C4(C)C)CCC/C2=C\C=C2\N(CCCCS(=O)(=O)O)c4ccc5ccccc5c4C2(C)C)c1)[C@@H]3C (stereo partly specified) | Active | – | – | 6.5 | 180 | – | – | – | – | 150 | 80 | Active | Active | – | – | Active | Drug uptake [16]: Active; Drug uptake [17]: Active; Drug uptake [18]: Active; Drug uptake [20]: Active; Drug uptake [21]: Active
CCCCCCOC(C)c1c(C)c2cc3nc(c4c5[nH]c(cc6nc(cc1[nH]2)C(C)=C6CC)c(C)c5C(=O)C4)[C@@H](CCC(=O)NCCNC(=O)c1ccc(SC2=C(/C=C/C4=[N+](CCCCS(=O)(=O)[O-])c5ccc6ccccc6c5C4(C)C)CCC/C2=C\C=C2\N(CCCCS(=O)(=O)O)c4ccc5ccccc5c4C2(C)C)cc1)[C@@H]3C (stereo partly specified) | Active | Toxic | Active | 2 | 2510 | Active | Active | Active | Toxic | 790 | – | – | – | – | – | – | –
CCCCCCOC(C)c1c(C)c2cc3nc(c4c5[nH]c(cc6nc(cc1[nH]2)C(C)=C6CC)c(C)c5C(=O)C4)[C@@H](CCC(=O)NCCCCCCNC(=O)c1ccc(SC2=C(/C=C/C4=[N+](CCCCS(=O)(=O)[O-])c5ccc6ccccc6c5C4(C)C)CCC/C2=C\C=C2\N(CCCCS(=O)(=O)O)c4ccc5ccccc5c4C2(C)C)cc1)[C@@H]3C (stereo partly specified) | Active | – | Active | 2.3 | 720 | Active | Active | Active | – | 590 | – | – | – | 70 | Active | Active | –
